Screening data as filed in PubChem.
Many of the other results were omitted from the sample, so hits are more common in it than they were.
E-sel inducer = induces E-selectin expression in human endothelial cells; 260,000 tested, 0.37% active; P16581; HUVEC E-selectin immunofluorescence imaging; normalized: neutral wells 0, TNF-alpha wells 100; AID 686992; activation, % at 7.58 µM;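 active = mean E-selectin-positive cell signal at least 10% of the positive control, reached in at least 60% of replicates, without over 20% cell loss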
Target sequence (P16581 whole entry, looked up): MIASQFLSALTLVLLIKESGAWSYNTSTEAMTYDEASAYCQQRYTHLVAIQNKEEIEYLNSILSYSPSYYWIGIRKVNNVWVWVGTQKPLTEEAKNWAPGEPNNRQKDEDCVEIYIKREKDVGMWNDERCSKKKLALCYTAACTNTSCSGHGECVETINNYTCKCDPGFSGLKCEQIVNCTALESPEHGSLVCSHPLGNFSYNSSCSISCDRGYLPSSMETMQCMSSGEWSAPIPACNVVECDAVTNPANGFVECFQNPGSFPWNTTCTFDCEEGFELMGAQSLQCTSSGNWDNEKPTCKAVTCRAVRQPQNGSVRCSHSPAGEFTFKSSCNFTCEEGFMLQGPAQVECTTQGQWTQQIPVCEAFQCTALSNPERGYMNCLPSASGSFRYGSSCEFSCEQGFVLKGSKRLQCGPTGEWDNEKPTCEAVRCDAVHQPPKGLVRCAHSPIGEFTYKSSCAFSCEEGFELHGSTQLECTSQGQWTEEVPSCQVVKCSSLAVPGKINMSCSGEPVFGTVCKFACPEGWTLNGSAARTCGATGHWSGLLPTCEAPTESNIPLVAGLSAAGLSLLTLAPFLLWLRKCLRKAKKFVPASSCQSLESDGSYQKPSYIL
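Assay system: HUVEC, human umbilical vein endothelial cells / Amount: 3,000 HUVEC/well / Controls: TNF-alpha positive control, DMSO neutral control / Compound dosing: single concentration / Medium: EGM-2 over gelatin coat / Evaluation: percent E-selectin-positive cells / Signal: immunofluorescence imaging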
XiGFP reactiv = reactivates the inactive X chromosome in mouse fibroblasts; XiGFP mouse fibroblasts, % GFP-positive cells imaging, 3 d; cells co-treated with 5-aza-dC sensitizer; scaled so ellipticine positive control = 100%; AID 743238; activation, % at 7.58 µM; 360,000 tested, 0.055% active;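 active = mean normalized replicate activation at least 10% and every replicate at or above 10%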;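 note: 0% = median of on-plate neutral control wells and 100% = ellipticine 6 µM median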
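System: 68-5-11 XiGFP fibroblast line | Buffer or medium: DMEM containing 5-aza-dC | Compound: Single point | Times: Compounds 3 days, fix/stain 15 min at room temperature | Benchmarks: Positive control ellipticine, 6 µM final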
An asterisk follows results filed as active.

`COc1ccccc1NC(=O)N[C@H]1CC[C@@H](CCNS(=O)(=O)c2ccccc2)O[C@@H]1CO` gave E-sel inducer 0.3 and XiGFP reactiv 0.2.
C[C@@H]1CN([C@@H](C)CO)C(=O)c2cc(NC(=O)Cn3cnnn3)ccc2O[C@H]1CN(C)Cc1ccc(Oc2ccccc2)cc1 was read as E-sel inducer 47.8* and XiGFP reactiv 0.0.
C[C@H](CO)N1C[C@H](C)[C@H](CN(C)Cc2ccc(C(=O)O)cc2)Oc2ccc(N(C)C)cc2C1=O was read as E-sel inducer -6.1 and XiGFP reactiv -0.6.
O=C(Nc1ccc2c(c1)OCO2)N[C@@H]1C=C[C@@H](CC(=O)N2CCN(c3ccccc3)CC2)O[C@H]1CO was read as E-sel inducer -0.6 and XiGFP reactiv -0.1.
Screening CCC(C)c1nc2ccsc2c(N2CCOC2=O)c1-c1ccccc1 (centres undefined) returned E-sel inducer 0.0 and XiGFP reactiv 18.8*.
For Cc1cccc(NCc2n[nH]c(=S)n2-c2ccccc2)c1 the results were E-sel inducer 1.1 and XiGFP reactiv 0.1.
For CC(C)(C)C(=O)/C(=C/c1cccc([N+](=O)[O-])c1)n1cncn1 the results were XiGFP reactiv 0.7.
`Cc1ccc(S(=O)(=O)Nc2cccc3c2O[C@H](CN(C)S(=O)(=O)c2ccc(Cl)cc2)[C@H](C)CN([C@H](C)CO)C3=O)cc1` gave E-sel inducer -0.2 and XiGFP reactiv -1.1.
C[C@H]1CN([C@@H](C)CO)C(=O)Cc2cc(NC(=O)Nc3ccccc3)ccc2O[C@H]1CN(C)C was read as E-sel inducer 42.4* and XiGFP reactiv -0.1.
Screening COc1ccc(C(=O)N2c3ccccc3C=CC2C#N)cc1 (centres undefined) returned E-sel inducer 91.1* and XiGFP reactiv 0.5.
For O=C(Nc1ccccc1F)Nc1ccccc1N1CCCCC1 the results were E-sel inducer 1.1 and XiGFP reactiv 0.0.
Screening CC1=C(SCc2ccccc2)C(=O)c2ccccc2C1=O returned E-sel inducer -0.8 and XiGFP reactiv 0.2.
Screening C[C@@H]1CN([C@@H](C)CO)C(=O)Cc2cc(NC(=O)CCC(F)(F)F)ccc2O[C@H]1CN(C)S(C)(=O)=O returned E-sel inducer 0.0 and XiGFP reactiv 0.3.
Screening COCC(=O)Nc1ccc2c(c1)C(=O)N(C)C[C@H](OC)[C@@H](C)CN(Cc1ccccc1OC)[C@@H](C)CO2 returned E-sel inducer -0.2 and XiGFP reactiv 0.4.
Screening COc1ccc(S(=O)(=O)N(C)C[C@H]2Oc3ccc(NC(=O)CCCN(C)C)cc3C(=O)N([C@H](C)CO)C[C@@H]2C)cc1 returned E-sel inducer 6.5 and XiGFP reactiv 0.0.
Screening C[C@@H]1CN([C@H](C)CO)C(=O)c2cccc(NS(=O)(=O)c3cn(C)cn3)c2O[C@H]1CN(C)Cc1ccncc1 returned E-sel inducer 2.1 and XiGFP reactiv -1.3.
Screening O=C(COC(=O)Cc1cccs1)Nc1cccc(S(=O)(=O)N2CCOCC2)c1 returned E-sel inducer 0.0 and XiGFP reactiv 0.3.
`CCOc1ccc(C(=O)N2CCN(S(=O)(=O)c3cccs3)CC2)c(OCC)c1` gave E-sel inducer 32.7* and XiGFP reactiv 0.8.
`CCC(=O)Nc1ccc2c(c1)OC[C@H](C)N(C(=O)Cc1ccccn1)C[C@H](C)[C@H](OC)CN(C)C2=O` gave E-sel inducer 0.0 and XiGFP reactiv 0.2.
`Cc1noc(C)c1S(=O)(=O)N(C)C[C@H]1Oc2ccc(NC(=O)Nc3ccccc3)cc2C(=O)N([C@H](C)CO)C[C@@H]1C` gave XiGFP reactiv 0.0.
Cc1cccc(NC(=O)CCCN2C(=O)C(c3ccccc3)Oc3cccnc32)c1C (centres undefined) was read as E-sel inducer 57.4* and XiGFP reactiv 0.1.
For CN(C)C(=O)[C@H]1[C@H](CO)[C@H]2Cn3c(ccc(-c4ccncc4)c3=O)[C@@H]1N2CC1CCCC1 the results were E-sel inducer 0.0 and XiGFP reactiv 0.0.
Screening CCOc1ccc(/C=N/O)cc1 returned E-sel inducer 0.0 and XiGFP reactiv 0.3.
Screening C[C@H](CO)N1C[C@H](C)[C@H](CN(C)Cc2ccc(C(=O)O)cc2)Oc2ccc(NC(=O)CCC(F)(F)F)cc2CC1=O returned XiGFP reactiv -0.6.
For CC(C)NC(=O)Nc1ccc2c(c1)C(=O)N(C)[C@@H]1CC[C@@H](CC(=O)NCC(F)(F)F)O[C@@H]1CO2 the results were E-sel inducer 104.9* and XiGFP reactiv 0.0.
CC1CCN(c2nc3c(=O)[nH]c(N)nc3n2[C@@H]2O[C@H](CO)[C@@H](O)[C@H]2O)CC1 was read as E-sel inducer 69.0* and XiGFP reactiv 0.3.
For C[C@@H]1CN([C@H](C)CO)C(=O)Cc2cc(NC(=O)CCCN(C)C)ccc2O[C@H]1CN(C)C the results were E-sel inducer 0.5 and XiGFP reactiv -1.2.
`O=C(c1ccc(Br)cc1)c1cc2ccc(O)cc2oc1=O` gave E-sel inducer 46.4* and XiGFP reactiv 0.3.
`O=C(CC1CC1)N1CC2(C1)[C@@H](c1ccccc1)[C@@H](CO)N2Cc1cccc(F)c1` gave E-sel inducer 0.3 and XiGFP reactiv -0.1.
For O=C(c1cccc(F)c1)N1CC2(C1)[C@@H](c1ccccc1)[C@@H](CO)N2C(=O)C1CCCC1 the results were E-sel inducer -0.1 and XiGFP reactiv 0.3.
CN(CC(=O)Nc1ccc(Cl)c(Cl)c1)CC(=O)Nc1ccc2c(c1)OCO2 was read as E-sel inducer 22.7 and XiGFP reactiv 120.4*.
For Cc1ccc(NCCCCO)cc1C the results were E-sel inducer 142.0* and XiGFP reactiv 0.2.
COc1cc2ccccc2nn1 was read as E-sel inducer 0.1 and XiGFP reactiv 0.1.
`CC(=O)NNC(=S)Nc1cccc(F)c1` gave E-sel inducer 51.3* and XiGFP reactiv 0.1.
`C[C@H](CO)N1C[C@H](C)[C@@H](CN(C)C)Oc2ccc(NC(=O)Nc3ccccc3)cc2CC1=O` gave E-sel inducer -6.7 and XiGFP reactiv -0.1.
CC(CN1CCCCC1)OC(=O)c1ccco1 (centres undefined) was read as E-sel inducer 38.9* and XiGFP reactiv 0.2.
`COc1ccc2c3c([nH]c2c1)[C@@H](CO)N(C(=O)CN1CCOCC1)CC31CN(C)C1` gave XiGFP reactiv 0.4.
For COc1cccc(S(=O)(=O)Nc2ccc3c(c2)C(=O)N(C)C[C@@H](OC)[C@@H](C)CN(C(=O)Cc2cccnc2)[C@@H](C)CO3)c1 the results were E-sel inducer -0.3 and XiGFP reactiv 0.1.
Screening Nc1ccc2c3c(cccc13)C(=O)N(c1ccccc1)C2=O returned E-sel inducer -0.2 and XiGFP reactiv 0.6.
`CCOC(=O)C1(Cc2cccc(OC)c2)CCN(Cc2ccccc2)CC1` gave E-sel inducer 32.6* and XiGFP reactiv 0.1.
